Source: PubChem BioAssay
Hits are enriched below; roughly 4.1% of the tested compounds scored in any of these assays.
KCNQ1 inh: blocks the human KCNQ1 potassium channel; P51787; CHO-K1 KCNQ1, FluxOR thallium flux fluorescence; stronger effect = higher value; B-score at 10 µM; hit rate 1.3% among 310,000; AID 2642;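 active = compounds whose thallium flux B-score, printed positive for inhibition, exceeds three library SD while starting fluorescence stays within three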;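 also: channel opened by potassium depolarization with thallium stimulus after 20 min compound exposure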
hERG rescue: compounds protecting human hERG from proarrhythmic drug block; Q12809; CHO-hERG, FluxOR thallium flux, dofetilide IC70 present; activation (rescue from dofetilide block), less the hit threshold, % at 10 µM; hit rate 0.51% among 310,000; AID 1511;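 active = activation above the mean of controls blocked by dofetilide plus 5 SD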;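 also: thallium influx through hERG after potassium depolarization seen as dye fluorescence rise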
Target sequence (Q12809 whole entry, looked up): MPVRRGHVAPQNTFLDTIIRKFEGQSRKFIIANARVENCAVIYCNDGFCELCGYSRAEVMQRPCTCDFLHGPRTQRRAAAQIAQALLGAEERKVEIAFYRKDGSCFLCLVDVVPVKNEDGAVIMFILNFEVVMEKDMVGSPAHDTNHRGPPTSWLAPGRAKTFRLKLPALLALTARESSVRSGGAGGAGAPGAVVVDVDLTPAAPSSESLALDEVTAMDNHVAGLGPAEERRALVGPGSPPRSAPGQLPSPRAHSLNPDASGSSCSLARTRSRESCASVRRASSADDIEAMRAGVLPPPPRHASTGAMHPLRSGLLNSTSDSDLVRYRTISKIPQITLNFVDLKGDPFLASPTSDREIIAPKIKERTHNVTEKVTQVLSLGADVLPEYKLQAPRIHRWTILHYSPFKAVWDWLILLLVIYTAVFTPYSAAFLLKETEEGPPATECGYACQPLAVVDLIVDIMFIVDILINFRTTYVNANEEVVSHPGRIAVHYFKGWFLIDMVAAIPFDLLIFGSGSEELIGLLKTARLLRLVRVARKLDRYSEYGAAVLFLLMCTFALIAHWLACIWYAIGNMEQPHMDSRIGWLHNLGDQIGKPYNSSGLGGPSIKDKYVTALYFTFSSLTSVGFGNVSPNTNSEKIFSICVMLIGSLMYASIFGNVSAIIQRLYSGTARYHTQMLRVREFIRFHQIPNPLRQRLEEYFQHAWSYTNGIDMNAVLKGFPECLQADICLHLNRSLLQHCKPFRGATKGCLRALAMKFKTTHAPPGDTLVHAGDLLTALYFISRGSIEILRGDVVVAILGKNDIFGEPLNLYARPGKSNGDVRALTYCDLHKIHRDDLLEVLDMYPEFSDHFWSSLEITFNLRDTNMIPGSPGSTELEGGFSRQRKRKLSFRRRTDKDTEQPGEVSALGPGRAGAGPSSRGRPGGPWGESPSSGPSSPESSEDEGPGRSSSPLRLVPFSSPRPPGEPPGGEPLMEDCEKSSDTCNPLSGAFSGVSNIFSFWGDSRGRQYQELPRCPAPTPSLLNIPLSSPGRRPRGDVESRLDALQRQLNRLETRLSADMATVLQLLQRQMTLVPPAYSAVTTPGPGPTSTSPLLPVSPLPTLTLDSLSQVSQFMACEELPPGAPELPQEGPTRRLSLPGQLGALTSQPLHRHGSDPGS
KCNK9 inh: inhibitors of human KCNK9 two-pore domain potassium channel. hit rate 1.2% among 310,000. HEK293 KCNK9, FluxOR thallium flux fluorescence; stronger effect = lower value. B-score at 10 µM;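 active = ratio B-score over 3 SD below the library mean, with starting fluorescence within 5 SD of its mean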;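 also: negative B-score means less thallium flux so channel inhibition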
KCNQ1 pot: potentiates or activates the human KCNQ1 potassium channel; CHO-K1 KCNQ1, thallium flux FluxOR fluorescence; stronger effect = higher value; B-score at 10 µM; hit rate 0.35% among 310,000; AID 2648;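 active = fluorescence ratio B-score, a plate-corrected score, at least three library SD, with initial intensity B-score within 5 SD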
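Material: CHO-K1 cells stably expressing KCNQ1. Medium: assay buffer for compound exposure, DMSO matched across wells. Reagent: K+/Tl+ depolarizing stimulus. Compound dosing: single-concentration screen. Times: 37 °C overnight plating, 90-min dark dye load, 20-min compound pretreatment. Technique: FluxOR Tl+ flux fluorescence.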
KCNK3 inh: human KCNK3 channel inhibition, primary screen; O14649; CHO-KCNK3 thallium flux, FluxOR fluorescence; stronger effect = lower value; B-score at 10 µM; hit rate 0.84% among 340,000; AID 602410;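 active = B-score under library mean minus 4 SD, starting fluorescence ratio at most library mean plus 5 SD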;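 also: more negative B-score means stronger inhibition of thallium flux through KCNK3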
KCC2 mod: modulates chloride dependent transport by human KCC2. Q9H2X9. KCC2 cells, thallium flux FluoZin-2 fluorescence. B-score of Tl+ flux slope (higher = more flux/activation; lower = inhibition) at 10 µM. hit rate 2.2% among 190,000;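 active = thallium flux slope and its plate-corrected score both differing from the plate sample mean at a set confidence after two filtering rounds, in either direction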;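 also: slope of fluorescence scaled to starting intensity during 10 to 20 s after thallium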
KCC2 secondary: KCC2 (human) modulation, secondary assay. normalised thallium flux (F/F0 slope) at 10 µM. shares compounds with KCC2 mod. HEK293-KCC2, thallium flux, FluoZin2 fluorescence; stronger effect = higher value. hit rate 15% among 3,700;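 active = thallium flux slope above the same plate's solvent-only control mean plus 3 SD; inconclusive = the two replicate wells disagree; inactive = no significant difference from solvent-only control wells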
KCC2 bumet counter: bumetanide-insensitive thallium flux in KCC2 cells with ouabain, counter-screen; AID 1714; shares compounds with KCC2 mod; normalized thallium flux at 10 µM; hit rate 49% among 3,700; HEK293-KCC2 + bumetanide/ouabain, thallium flux FluoZin2; stronger effect = higher value;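 active = thallium entry rate above the same plate's blocked-transporter control wells by more than 3 SD; inconclusive = the two repeat wells disagree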;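 also: raw slope of fluorescence over initial fluorescence between 10 and 20 s after thallium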
KCC2 sec2: confirmation of human KCC2 transport modulators | shares compounds with KCC2 mod | HEK293-KCC2, thallium flux FluoZin2 fluorescence; actives lie on both sides; F/F0 rise rate, 10–20 s post-thallium | normalized thallium flux at 10 µM | hit rate 23% among 3,700;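 active = thallium flux slope more than 3 SD above or below the plate's solvent-only control mean, mostly below; inconclusive = the two repeat wells disagreed; inactive = no significant shift from solvent-only controls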
HEK293 Tl flux: counter-screen for KCC2 modulators: effect in parental HEK293 cells. shares compounds with KCC2 mod. thallium flux FluoZin2, ouabain; baseline-ratio fluorescence slope, 10–20 s after thallium. thallium flux rate (normalised fluorescence) at 10 µM. hit rate 46% among 3,700;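 active = thallium flux rate significantly above the same plate's solvent-only control wells, beyond their mean plus 3 SD; inconclusive = the two replicate wells gave conflicting results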
KCC2 retest ouab: confirmation of human KCC2 modulators with ouabain; shares compounds with KCC2 mod; AID 1717; hit rate 48% among 3,700; HEK293-KCC2, thallium flux FluoZin2 fluorescence; bidirectional: low = inhibitor, high = activator; raw Tl+ flux slope (below DMSO = inhibition, above = activation) at 10 µM;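 active = thallium flux slope beyond 3 SD from same-plate DMSO control mean in most replicates, usually higher, sometimes lower; inconclusive = repeat tests gave conflicting results; inactive = no significant difference from controls in most replicates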;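 also: slope of initial-normalized fluorescence between seconds 10 and 20 after thallium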
HEK293 Tl flux2: counter-screen for KCC2 modulators: effect in parental HEK293 cells; shares compounds with KCC2 mod; thallium flux FluoZin-2 fluorescence slope; thallium flux slope at 10 µM; hit rate 33% among 3,700; AID 1718;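 active = thallium flux slope above the same plate's solvent-control mean plus 3 SD in both duplicate wells; inconclusive = duplicate wells that disagreed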;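 also: run without ouabain in cells lacking the KCC2 cotransporter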
Each line names hits and unclear results; the compound was inactive in the other large screens (follow-up assays come after a bar, where shown); ! = not confirmed by another sample.

CCN(CC)c1c([N+](=O)[O-])ncn1C	none (no result: KCC2 mod) | KCC2 secondary inactive | KCC2 bumet counter inactive | KCC2 sec2 inactive | HEK293 Tl flux inconclusive | KCC2 retest ouab inactive | HEK293 Tl flux2 inconclusive
S=C(Nc1ccccc1)c1nc2ccccc2s1	KCC2 mod 9.7 | KCC2 secondary inactive | KCC2 bumet counter 0.013 | KCC2 sec2 inactive | HEK293 Tl flux 0.013 | KCC2 retest ouab inconclusive | HEK293 Tl flux2 0.014
COC(=O)c1cnn(-c2ccccc2)c1C(OC)OC	none
CC1(C)CC(=O)c2c(-c3cccnc3)n[nH]c2C1	none (no result: KCC2 mod) | KCC2 secondary inactive | KCC2 bumet counter inactive | KCC2 sec2 inactive | HEK293 Tl flux inactive | KCC2 retest ouab inactive | HEK293 Tl flux2 inactive
c1ccc(-c2ccc(CNC3CC3)cc2)cc1	none (no result: KCC2 mod)
Cc1c(Cc2ccccc2)c(=O)oc2cc(OCc3ccc(C(=O)O)cc3)ccc12	KCC2 mod -4.23 | KCC2 secondary inactive | KCC2 bumet counter inactive | KCC2 sec2 inactive | HEK293 Tl flux 0.00625 | KCC2 retest ouab inconclusive | HEK293 Tl flux2 inactive
COc1cccc(CNC(=O)CSc2ccc(-c3cccs3)nn2)c1	KCC2 mod -3.2 | KCC2 secondary inactive | KCC2 bumet counter inactive | KCC2 sec2 inconclusive | HEK293 Tl flux inactive | KCC2 retest ouab inactive | HEK293 Tl flux2 inactive
CCC(C)Sc1ccc([C@H]2N[C@@](C)(C(=O)OC)[C@H]3C(=O)N(CC)C(=O)[C@@H]23)cc1OC (stereo not given in full)	none (no result: KCNQ1 inh, hERG rescue, KCNK9 inh, KCNQ1 pot, KCC2 mod)
O=C(CSc1ncccc1-c1nc2ccccc2[nH]1)N1CCN(c2ccccc2F)CC1	KCC2 mod -4 | KCC2 secondary inactive | KCC2 bumet counter inactive | KCC2 sec2 0.025 | HEK293 Tl flux inactive | KCC2 retest ouab inconclusive | HEK293 Tl flux2 inactive
CCOC(=O)c1cnn(-c2nc(OC)cc(OC)n2)c1C(F)(F)F	KCC2 mod -10.7 | KCC2 secondary inactive | KCC2 bumet counter inactive | KCC2 sec2 inactive | HEK293 Tl flux inactive | KCC2 retest ouab inactive | HEK293 Tl flux2 inactive
Cc1ccnc(NC(=O)c2ccc(S(=O)(=O)c3ccccc3)cc2)c1	none
COc1ccc(OC)c2nc(-c3ccc4c(c3)OCO4)ccc12	none (no result: KCC2 mod)
Cc1ccc(C(=O)N/N=C/c2ccc([N+](=O)[O-])s2)cc1	KCC2 mod 6.61 | KCC2 secondary inactive | KCC2 bumet counter 0.0153 | KCC2 sec2 inactive | HEK293 Tl flux 0.0157 | KCC2 retest ouab inconclusive | HEK293 Tl flux2 inconclusive
CC(C)N(C(=O)c1ccc2nc(-c3ccccc3)c(-c3ccccc3)nc2c1)C(C)C	none
Cn1cc(/C=C2\SC(=O)NC2=S)c2ccccc21	hERG rescue 16, KCC2 mod 21 | KCC2 secondary 0.013 | KCC2 bumet counter 0.028 | KCC2 sec2 inactive | HEK293 Tl flux 0.018 | KCC2 retest ouab 0.034 | HEK293 Tl flux2 inconclusive
COc1ccc(NC(=S)N(CCN2CCOCC2)Cc2cc3cc4c(cc3[nH]c2=O)OCO4)cc1	none (no result: KCNK3 inh)
CSc1nc(C)c(Cc2ccccc2)c(=O)[nH]1	none
COc1ccc(C(=O)C2CCCN(Cc3cc(C)c(O)c(C)c3)C2)c(OC)c1 (stereo not given)	none (no result: KCC2 mod)
Cc1ccc(NC(=O)NC(=O)CN2C(=O)NC3(CCCCCCC3)C2=O)c(C)c1	KCC2 mod -5.52 | KCC2 secondary inactive | KCC2 bumet counter inactive | KCC2 sec2 inactive | HEK293 Tl flux inactive | KCC2 retest ouab inactive | HEK293 Tl flux2 inactive
C/C(Cl)=C\Cn1c(O)c(N=NC(N)=S)c2ccccc21	hERG rescue 15, KCC2 mod 42 | KCC2 secondary inconclusive | KCC2 bumet counter 0.06 | KCC2 sec2 0.062 | HEK293 Tl flux 0.047 | KCC2 retest ouab 0.058 | HEK293 Tl flux2 0.045
C/C(=N\NC(=O)c1cccc([N+](=O)[O-])c1)c1ccco1	KCC2 mod 12 | KCC2 secondary inactive | KCC2 bumet counter 0.025 | KCC2 sec2 inactive | HEK293 Tl flux 0.019 | KCC2 retest ouab 0.029 | HEK293 Tl flux2 0.026
O=C(NC(=S)Nc1ccc(CN2CCOCC2)cc1)c1cc2ccccc2o1	KCC2 mod 12 | KCC2 secondary inactive | KCC2 bumet counter 0.016 | KCC2 sec2 inactive | HEK293 Tl flux 0.02 | KCC2 retest ouab 0.029 | HEK293 Tl flux2 0.015
O=C(NNC(=O)c1c(O)c2ccccc2[nH]c1=O)c1ccccc1Br	none (no result: KCC2 mod)
S=c1[nH]nc(COc2ccc(Cl)cc2)n1Cc1ccccc1	none
COc1ccc2c(-c3ccccc3)cc(SC(C)C(N)=O)nc2c1 (stereo not given)	KCC2 mod 5.5 | KCC2 secondary inactive | KCC2 bumet counter 0.008 | KCC2 sec2 inactive | HEK293 Tl flux 0.014 | KCC2 retest ouab inactive | HEK293 Tl flux2 inconclusive
CCc1nc(C)cn1S(=O)(=O)c1ccc2c(c1)OCCO2	none (no result: KCNQ1 inh, hERG rescue, KCNK9 inh, KCNQ1 pot, KCC2 mod)
O=C(CSc1nccc(=O)[nH]1)N1CCc2ccccc2C1	KCC2 mod -4.9 | KCC2 secondary inactive | KCC2 bumet counter inactive | KCC2 sec2 0.023 | HEK293 Tl flux inactive | KCC2 retest ouab 0.015 | HEK293 Tl flux2 inactive
CCOC(=O)c1c(C)[nH]c(C)c1C(=O)CSc1nc2ccccc2c(=O)n1-c1ccc(CC)cc1	KCC2 mod 3.98 | KCC2 secondary inactive | KCC2 bumet counter 0.0155 | KCC2 sec2 inactive | HEK293 Tl flux inconclusive | KCC2 retest ouab inactive | HEK293 Tl flux2 inconclusive
